For assay [1], the system named is human neutrophils, monocytes and lymphocytes. Type of assay: cell-based.
For assay [2], the system named is lung cell populations of TDM-challenged C57BL/6 mice. Nature of the assay: In vivo cellular specificity of cFLFLFK-PEG12-Cy3 in TDM-challenged mouse lung. To be noted: 50 µg i.v., 4 h circulation, 5 days after TDM; flow cytometry, n=3. The essentials: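 Female C57BL/6 mice (8 weeks, 18–20 g) received 100 µg TDM i.v. Five days later they got 50 µg Cy3-labelled test compound i.v. (n=3) or PBS (n=2). Lungs were digested 4 h later, and cells (2×10^6/mL in HBSS+) were live/dead stained 30 min on ice. They were blocked 30 min (40% mouse serum), plated at 1×10^6/well and mAb-stained. Flow cytometry acquired 100,000 live events. Gated populations were CD11b+Ly6G+, CD3+, CD11c+CD11b-, CD11b+CD11c+, CD11b+CD11c- and marker-negative. Each population's share of total Cy3 signal was pooled across mice.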

The next assay concerns C57BL/6 mouse lung. Nature of the assay: TDM-induced lung granulomatous inflammation in mice. Format: in vivo. The essentials: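 TDM was given via tail vein as an oil-in-water emulsion (100 µL, 100 µg), or vehicle alone. Day-5 lungs were H&E-stained for light microscopy (histology mice 6 weeks old). Flow cytometry used five TDM-treated mice (female, 8 weeks) with live/dead staining and mAb gating: CD11b+Ly6G+ neutrophils, CD3+ lymphocytes, CD11c+CD11b- alveolar macrophages, CD11b+CD11c+ macrophages/dendritic cells, CD11b+CD11c- monocytes/immature macrophages. Values are percentages of all living cells.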

[3] abbreviates: five TDM-administered mice, day 5.

As to cFLFLFK-PEG12-Cy3, in assay [1], the “Cy3 MFI on neutrophils compared with monocytes and lymphocytes” value is recorded as “significantly higher”; the “Dose dependence of binding to neutrophils, monocytes and lymphocytes” value is recorded as “Dose-dependent binding was observed on all cell types”. The “Targeting of lymphocytes and other (antibody-negative) cells in the lung” value in assay [2] was “not targeted”.
In the case of trehalose dimycolate [TDM], the “Lung histology (H&E)” value with C57BL/6 mouse lung (100 µg TDM i.v., day 5, versus vehicle emulsion) is on record as “patchy regions of granulomatous inflammation were observed”. The “Change in lung frequency of CD3+ lymphocytes” value in the assay with C57BL/6 mouse lung (100 µg TDM i.v., day 5, flow cytometry) was “unchanged”. Moreover, the “Frequency increase of lung neutrophils compared to vehicle-injected mice” value in the assay with C57BL/6 mouse lung (100 µg TDM i.v., day 5, flow cytometry, data not shown) is 9.1% ± 6.4%. Further, in the assay on C57BL/6 mouse lung (setting [3]), the “Percentage of alveolar macrophages relative to all living lung cells” value is recorded as 6.3% ± 1.7%, the “Percentage of immature macrophages/monocytes relative to all living lung cells” value is 20.1% ± 3.1%, the “Percentage of lymphocytes relative to all living lung cells” value is 10.7% ± 2.5% and the “Percentage of macrophages/dendritic cells relative to all living lung cells” value was 17.7% ± 7.7%. In addition, the “Percentage of neutrophils relative to all living lung cells” value with C57BL/6 mouse lung (setting [3]) is 9.2% ± 3.7%.
